Data as given in ChEMBL document CHEMBL4334504 (J Med Chem, 2019).
Values after ≈ are worked out from the molar mass of the structure shown.

Assays:
Clostridioides difficile [1] = test: Antibacterial activity against Clostridium difficile 4118 ATCC BAA 1870 assessed as bacterial growth inhibition incubated for 48 hrs under anaerobic condition by CLSI protocol-based assay; type: functional; settings: 4118 ATCC BAA 1870, 48 h
Procedure, shortened: (§1)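 Broth microdilution following CLSI guidance. Strains pre-grown anaerobically on BHIS agar (BHI plus yeast extract, vitamin K1, hemin) at 37 °C for 48 h. ~10^5 CFU/mL in BHIS broth added to serial compound dilutions. Incubated anaerobically at 37 °C for 48 h. MIC is the lowest concentration showing visible growth inhibition.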

Clostridioides difficile [2] = test: Antibacterial activity against Clostridium difficile VPI 10463 ATCC 43255 assessed as bacterial growth inhibition incubated for 48 hrs under anaerobic condition by CLSI protocol based assay; type: functional; settings: ATCC 43255 VPI 10463, 48 h; procedure, shortened: as §1
Bifidobacterium bifidum = test: Effect on growth of Bifidobacterium bifidum 212A ATCC 11863 measured after 48 hrs in anerobic conditions by CLSI method; type: organism-based; settings: in vivo
Escherichia coli = test: Effect on growth of Escherichia coli ATCC 25922 assessed as bacterial growth inhibition measured after 16 to 18 hrs by CLSI method; type: organism-based; settings: in vivo
Procedure, shortened: (§2)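 CLSI microdilution. Colonies from TSA (16-20 h, 37 °C) suspended in PBS to 0.5 McFarland, then diluted in TSB to ~10^5 CFU/mL. Incubated with serial compound dilutions for 16-20 h at 37 °C. MIC is the lowest concentration inhibiting growth.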

Enterobacter cloacae = test: Effect on growth of Enterobacter cloacae ATCC BAA 1143 assessed as bacterial growth inhibition measured after 16 to 18 hrs grown in tryptic soy medium by CLSI method; type: organism-based; settings: in vivo; procedure, shortened: as §2
[3] = test system: Lacticaseibacillus paracasei; test: Effect on growth of Lactobacillus casei ATCC 334 measured after 48 hrs in 5% CO2 by CLSI method
[4] = Effect on growth of Lactobacillus crispatus JV-V01 HM 103 measured after 48 hrs in 5% CO2 by CLSI method; settings: lactobacillus crispatus jv-v01, 48 h
[5] = Effect on growth of Lactobacillus gasseri EX336960VC03 HM 400 measured after 48 hrs in 5% CO2 by CLSI method; settings: lactobacillus gasseri ex336960vc03, 48 h
Caco-2 = test: Cytotoxicity against human Caco2 cells at > 256 uM measured after 2 hrs by MTS assay; type: cell-based; settings: caco-2, 2 h
HRT-18 cell line = test: Cytotoxicity against human HRT18 cells at > 256 uM measured after 2 hrs by MTS assay; type: cell-based; settings: hrt-18, 2 h
Vero = test: Cytotoxicity against African green monkey Vero cells at > 256 uM measured after 2 hrs by MTS assay; type: cell-based; settings: chlorocebus sabaeus

Molecule	MIC (Clostridioides difficile [1]) [µM]	MIC (Clostridioides difficile [2]) [µM]	further results
Cc1csc2c(O)ncnc12	> 770	> 770	
O=c1[nH]c(-c2ccccc2)nc2ccsc12	> 560	> 560	
C#Cc1ccc(/C=C/c2nc3c([N+](=O)[O-])csc3c(=O)[nH]2)cc1	6 (≈ 1.94 µg/mL)	12 (≈ 3.88 µg/mL)	
Cc1nc(Nc2ccccc2)c2scc([N+](=O)[O-])c2n1	28 (≈ 8.02 µg/mL)	14 (≈ 4.01 µg/mL)	
Oc1ncnc2ccsc12	420 (≈ 63.9 µg/mL)	840 (≈ 128 µg/mL)	
COc1ccc(-n2c(C)nc3c([N+](=O)[O-])csc3c2=O)cc1	202 (≈ 64.1 µg/mL)	101 (≈ 32 µg/mL)	
Cc1nc2c([N+](=O)[O-])csc2c(=O)n1CC(=O)Nc1ccccc1	46 (≈ 15.8 µg/mL)	23 (≈ 7.92 µg/mL)	
O=c1[nH]cnc2ccc([N+](=O)[O-])cc12	335 (≈ 64 µg/mL)	335 (≈ 64 µg/mL)	MIC (Bifidobacterium bifidum): > 700 µM; MIC (Escherichia coli): > 700 µM; MIC (Enterobacter cloacae): > 700 µM; MIC [3]: > 700 µM; MIC [4]: > 700 µM; MIC [5]: > 700 µM
CCOC(=O)Cn1c(C)nc2c([N+](=O)[O-])csc2c1=O	54 (≈ 16.1 µg/mL)	54 (≈ 16.1 µg/mL)	
CCCc1nc2c([N+](=O)[O-])csc2c(=O)[nH]1	67 (≈ 16 µg/mL)	67 (≈ 16 µg/mL)	
Cc1nc2c([N+](=O)[O-])csc2c(=O)n1CC(=O)O	> 475	> 475	
O=c1[nH]c(/C=C/c2ccc(Cl)cc2)nc2c([N+](=O)[O-])csc12	6 (≈ 2 µg/mL)	6 (≈ 2 µg/mL)	Activity (Caco-2): Non-Toxic; Activity (HRT-18 cell line): Non-Toxic; Activity (Vero): Non-Toxic; MIC (Bifidobacterium bifidum): > 767 µM; MIC (Escherichia coli): > 767 µM; MIC (Enterobacter cloacae): > 767 µM; MIC [3]: > 767 µM; MIC [4]: > 767 µM; MIC [5]: > 767 µM
O=c1[nH]c(/C=C/c2ccc(O)cc2)nc2c([N+](=O)[O-])csc12	26 (≈ 8.2 µg/mL)	13 (≈ 4.1 µg/mL)	
O=[N+]([O-])c1csc2c(Cl)nc(/C=C/c3ccc(F)cc3)nc12	95 (≈ 31.9 µg/mL)	95 (≈ 31.9 µg/mL)	
Cc1nc2c([N+](=O)[O-])csc2c(=O)n1CC(=O)N1CCOCC1	47 (≈ 15.9 µg/mL)	94 (≈ 31.8 µg/mL)	
Cc1nc2c([N+](=O)[O-])csc2c(=O)n1CCc1ccccc1	13 (≈ 4.1 µg/mL)	13 (≈ 4.1 µg/mL)	
Cc1nc2c([N+](=O)[O-])csc2c(=O)n1CC(=O)N1CCN(C)CC1	91 (≈ 32 µg/mL)	91 (≈ 32 µg/mL)	
COc1ccc(/C=C/c2nc3c([N+](=O)[O-])csc3c(=O)[nH]2)cc1	12 (≈ 3.95 µg/mL)	12 (≈ 3.95 µg/mL)	
Cc1nc2c([N+](=O)[O-])csc2c(=O)n1CC(=O)OC(C)(C)C	49 (≈ 15.9 µg/mL)	98 (≈ 31.9 µg/mL)	
O=C(O)c1ccc(/C=C/c2nc3c([N+](=O)[O-])csc3c(=O)[nH]2)cc1	46 (≈ 15.8 µg/mL)	184 (≈ 63.2 µg/mL)	
COc1ccc(Cn2c(C)nc3c([N+](=O)[O-])csc3c2=O)cc1	24 (≈ 7.95 µg/mL)	24 (≈ 7.95 µg/mL)	
O=C(O)c1ccc(/C=C/c2nc3c([N+](=O)[O-])csc3c(=O)[nH]2)o1	> 384	> 384	
GENTAMICIN			MIC (Escherichia coli): 8 µM; MIC (Enterobacter cloacae): <= 1 uM
Cc1nc(Cl)c2scc([N+](=O)[O-])c2n1	17 (≈ 3.9 µg/mL)	34 (≈ 7.81 µg/mL)	
Cc1nc2cscc2c(=O)[nH]1	192 (≈ 31.9 µg/mL)	768 (≈ 128 µg/mL)	
O=c1[nH]c(/C=C/c2ccco2)nc2c([N+](=O)[O-])csc12	27 (≈ 7.81 µg/mL)	27 (≈ 7.81 µg/mL)	
Cc1nc2c([N+](=O)[O-])csc2c(=O)n1Cc1cccc([N+](=O)[O-])c1	23 (≈ 7.97 µg/mL)	23 (≈ 7.97 µg/mL)	
O=c1[nH]c(-c2cccc([N+](=O)[O-])c2)nc2c([N+](=O)[O-])csc12	50 (≈ 15.9 µg/mL)	50 (≈ 15.9 µg/mL)	

Molecule	MIC (Clostridioides difficile [1]) [µM]	MIC (Clostridioides difficile [2]) [µM]	further results
CN[C@H](CC(C)C)C(=O)N[C@H]1C(=O)N[C@@H](CC(N)=O)C(=O)N[C@H]2C(=O)N[C@H]3C(=O)N[C@H](C(=O)N[C@H](C(=O)O)c4cc(O)cc(O)c4-c4cc3ccc4O)[C@H](O)c3ccc(c(Cl)c3)Oc3cc2cc(c3O[C@@H]2O[C@H](CO)[C@@H](O)[C@H](O)[C@H]2O[C@H]2C[C@](C)(N)[C@H](O)[C@H](C)O2)Oc2ccc(cc2Cl)[C@H]1O [VANCOMYCIN]	0.7 (≈ 1.01 µg/mL)	0.3 (≈ 0.435 µg/mL)	MIC [4]: <= 1 uM; MIC [5]: <= 1 uM
Cc1nc2ncccc2c(=O)[nH]1	> 794	> 794	
Cc1nc2c([N+](=O)[O-])cccc2c(=O)[nH]1	312 (≈ 64 µg/mL)	156 (≈ 32 µg/mL)	MIC (Bifidobacterium bifidum): > 700 µM; MIC (Escherichia coli): > 700 µM; MIC (Enterobacter cloacae): > 700 µM; MIC [3]: > 700 µM; MIC [4]: > 700 µM; MIC [5]: > 700 µM
Cc1nc2c(N)cccc2c(=O)[nH]1	> 730	> 730	
O=c1[nH]c(/C=C/c2cccc(F)c2)nc2c([N+](=O)[O-])csc12	13 (≈ 4.12 µg/mL)	13 (≈ 4.12 µg/mL)	
Cc1nc2c([N+](=O)[O-])coc2c(=O)[nH]1	41 (≈ 8 µg/mL)	41 (≈ 8 µg/mL)	MIC (Bifidobacterium bifidum): > 700 µM; MIC (Escherichia coli): > 700 µM; MIC (Enterobacter cloacae): > 700 µM; MIC [3]: > 700 µM; MIC [4]: > 700 µM; MIC [5]: > 700 µM
Cc1nc2c([N+](=O)[O-])csc2c(=O)n1Cc1ccccc1[N+](=O)[O-]	23 (≈ 7.97 µg/mL)	23 (≈ 7.97 µg/mL)	
Cc1nc2c([N+](=O)[O-])csc2c(=O)n1Cc1ccccc1	7 (≈ 2.11 µg/mL)	56 (≈ 16.9 µg/mL)	Activity (Caco-2): Non-Toxic; Activity (HRT-18 cell line): Non-Toxic; Activity (Vero): Non-Toxic; MIC (Bifidobacterium bifidum): > 425 µM; MIC (Escherichia coli): > 850 µM; MIC (Enterobacter cloacae): > 850 µM; MIC [3]: > 425 µM; MIC [4]: > 425 µM; MIC [5]: > 425 µM
O=[N+]([O-])c1csc2c(N3CCOCC3)nc(/C=C/c3ccc(F)cc3)nc12	166 (≈ 64.1 µg/mL)	166 (≈ 64.1 µg/mL)	
O=c1[nH]cnc2c([N+](=O)[O-])csc12	20 (≈ 3.94 µg/mL)	10 (≈ 1.97 µg/mL)	
O=c1[nH]c(/C=C/c2ccccc2F)nc2c([N+](=O)[O-])csc12	6 (≈ 1.9 µg/mL)	12 (≈ 3.81 µg/mL)	Activity (Caco-2): Non-Toxic; Activity (HRT-18 cell line): Non-Toxic; Activity (Vero): Non-Toxic; MIC (Bifidobacterium bifidum): > 807 µM; MIC (Escherichia coli): > 807 µM; MIC (Enterobacter cloacae): > 807 µM; MIC [3]: > 807 µM; MIC [4]: > 807 µM; MIC [5]: > 807 µM
Cc1nc2ccsc2c(=O)[nH]1	> 770	385 (≈ 64 µg/mL)	
O=c1[nH]c(/C=C/c2ccccc2)nc2c([N+](=O)[O-])csc12	13 (≈ 3.89 µg/mL)	52 (≈ 15.6 µg/mL)	
Cc1nc2c([N+](=O)[O-])csc2c(=O)n1-c1cccc(C(=O)O)c1	> 386	193 (≈ 63.9 µg/mL)	
Cc1nc2c([N+](=O)[O-])scc2c(=O)[nH]1	38 (≈ 8.03 µg/mL)	38 (≈ 8.03 µg/mL)	MIC (Bifidobacterium bifidum): > 700 µM; MIC (Escherichia coli): > 700 µM; MIC (Enterobacter cloacae): > 700 µM; MIC [3]: > 700 µM; MIC [4]: > 700 µM; MIC [5]: > 700 µM
Cc1nc2ccoc2c(=O)[nH]1	> 852	> 852	
N#Cc1ccc(/C=C/c2nc3c([N+](=O)[O-])csc3c(=O)[nH]2)cc1	> 197	> 197	
Cc1ncc([N+](=O)[O-])n1CCO [METRONIDAZOLE]	0.7 (≈ 0.12 µg/mL)	1.5 (≈ 0.257 µg/mL)	MIC (Bifidobacterium bifidum): > 1496 µM; MIC [3]: 47 µM (≈ 8.04 µg/mL); MIC [4]: > 1496 µM; MIC [5]: > 1496 µM
Cc1nc2c([N+](=O)[O-])csc2c(=O)n1-c1ccc(C(C)C)cc1	> 389	> 389	
Cc1nc2c(F)cccc2c(=O)[nH]1	> 718	> 718	
CCc1nc2c([N+](=O)[O-])csc2c(=O)[nH]1	35 (≈ 7.88 µg/mL)	35 (≈ 7.88 µg/mL)	
Cc1nc2c([N+](=O)[O-])csc2c(=O)n1-c1ccc(-c2ccccc2)cc1	352 (≈ 128 µg/mL)	176 (≈ 64 µg/mL)	
O=c1[nH]c(/C=C/c2cccs2)nc2c([N+](=O)[O-])csc12	13 (≈ 3.97 µg/mL)	13 (≈ 3.97 µg/mL)	
O=c1[nH]c(/C=C/c2ccc([N+](=O)[O-])cc2)nc2c([N+](=O)[O-])csc12	24 (≈ 8.26 µg/mL)	12 (≈ 4.13 µg/mL)	
Cc1nc2c([N+](=O)[O-])csc2c(=O)n1Cc1ccc(C#N)cc1	25 (≈ 8.16 µg/mL)	50 (≈ 16.3 µg/mL)	
O=c1c2scc([N+](=O)[O-])c2nc(/C=C/c2ccc(F)cc2)n1Cc1ccccc1	157 (≈ 64 µg/mL)	157 (≈ 64 µg/mL)	
Cc1nc2c(C)csc2c(=O)[nH]1	> 710	> 710	
